Shown are actives, neighbours in structure and some others; about 0.74% of the full set was active somewhere.
ARFGAP1 inh: inhibitors of rat ARFGAP1 | 0.26% of 360,000 active | Q62848 | Arfgap1-stimulated ARF1 GTP hydrolysis, GDP FP detection | inhibition, % at 16.5 µM;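 active = inhibition above a per-plate limit, mean inhibition of low control wells plus 3 SD, cut at about 25% in these data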
Target sequence (Q62848 1-136 limits assumed): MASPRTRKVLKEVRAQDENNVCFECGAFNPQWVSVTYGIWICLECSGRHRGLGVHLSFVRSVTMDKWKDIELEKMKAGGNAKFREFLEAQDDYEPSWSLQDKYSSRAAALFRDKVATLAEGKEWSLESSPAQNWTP
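Material: rat Arfgap1 catalytic domain, aa 1-136; also added: human ARF1(Δ1-17)-GTP substrate; compound dosing: one concentration, 16.5 µM, DMSO 1.26%; incubation: GTP hydrolysis reaction 2 h at 25 °C; measured by: Tracer-displacement fluorescence polarization with EDTA stop, 620/688 nm; evaluation: % inhibition from polarization; repeats: one replicate per compound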
ASAP1 inh: ASAP1 ArfGAP inhibition. inhibition, % at 16.5 µM. 0.19% of 360,000 active. Q9ULH1. AID 624377. ASAP1-stimulated ARF1 GTP hydrolysis, GDP FP detection; in the data active = inhibition above about 25%
DDE Tn6 FP inh: inhibitors of Tn6 peptide binding to human fibrin DD(E). 0.21% of 370,000 active. inhibition, % at 8.3 µM. P02675. Fibrin DD(E) TRITC-Tn6 fluorescence polarization displacement;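 active = inhibition above a per-campaign cutoff: mean of compounds within control limits plus 3 SD, cut at about 15% in these data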
Tn7 DDE FP: inhibitors of Tn7 peptide binding to human fibrin DD(E) | 0.13% of 370,000 active | inhibition, % at 8.3 µM | FP displacement of FITC-Tn7 peptide from fibrin DD(E); 0% = median of compound wells per plate;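 active = inhibition above the mean of compounds falling within the control limits plus 3 SD of them, cut at about 14% in these data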
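System: human fibrin DD(E); quantity: Fibrin-DD(E) at 2 µM final; also added: fluorescent Tn7 probe at 0.1 µM; compound dosing: single nominal test concentration of 8.3 µM per compound; schedule: 10 min preincubation, 3 h with tracer, room temperature; detection: fluorescence polarization of the labelled Tn7 tracer; repeats: one replicate per compound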
Tn6 DDE ctr: counter-screen for inhibitors of Tn6 peptide binding to fibrin DD(E). shares compounds with DDE Tn6 FP inh. TRITC-Tn6 fluorescence polarization displacement; 0% = median of compound wells, not DMSO. inhibition, % at 8.3 µM. 2% of 680 active. AID 720621;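 active = inhibition above the mean of test compounds lying between the control limits plus 3 SD of those, cut at about 14% in these data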
Tn6 DDE conf: confirmation of inhibitors of Tn6 binding to human fibrin DD(E); shares compounds with DDE Tn6 FP inh; FP displacement of TRITC-Tn6 peptide from DD(E); 0% = per-plate median of test wells; inhibition, % at 8.3 µM; 10% of 680 active; AID 720631;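 active = inhibition above the mean of compounds lying within the control limits plus 3 SD, cut at about 16% in these data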
Large screens that a line does not name were inactive (follow-up assays come after a bar, where shown).

COc1cc(NC(=O)CN(C)Cc2cccc(F)c2)c(C)cc1[N+](=O)[O-]	DDE Tn6 FP inh 17 | Tn6 DDE ctr inactive | Tn6 DDE conf inactive
CCOc1ccc(CCNC(=O)c2cc3sc(Cl)cc3n2C)cc1OCC	DDE Tn6 FP inh 34 | Tn6 DDE ctr inactive | Tn6 DDE conf inactive
COc1cccc2cc(-c3n[nH]c(=S)n3C)oc12	DDE Tn6 FP inh 18 | Tn6 DDE ctr inactive | Tn6 DDE conf inactive
C=CCNC(=S)Nc1ccc2nsnc2c1	none
CC(=O)N1CCCN(C(=O)c2ccc3nc(Cc4cccc(Cl)c4)oc3c2)CC1	none
Cc1cccc(C(=O)NNC(=O)CN2C(=O)c3ccccc3C2=O)c1	DDE Tn6 FP inh 17 | Tn6 DDE ctr inactive | Tn6 DDE conf inactive
COC(=O)N1C[C@H](OCc2cn(-c3ccc(OC)cc3)nn2)[C@H]2C[C@@H]1c1ccccc1O2	none
CC(Oc1ccc(F)cc1)C(O)CCN(C)C (centres undefined)	DDE Tn6 FP inh 24 | Tn6 DDE ctr inactive | Tn6 DDE conf inactive
CCc1nc2ccc(C(=O)NCCc3ccc(OC)c(OC)c3)cc2nc1CC	none
Cc1cc2nc3ccc(N(C)C)cc3nc2cc1N	DDE Tn6 FP inh 33 | Tn6 DDE ctr inactive | Tn6 DDE conf 65
CC(NCc1cccnc1)c1ccccc1 (centres undefined)	DDE Tn6 FP inh 16 | Tn6 DDE ctr inactive | Tn6 DDE conf inactive
COc1ccc(C2=Nn3c(nnc3-c3ccncc3)SC2)cc1OC	DDE Tn6 FP inh 19 | Tn6 DDE ctr inactive | Tn6 DDE conf inactive
Cc1ncc(C(O)c2ccc(N(C)C)cc2)n1Cc1ccccc1 (centres undefined)	none
Cc1cc2cc(CNC(=O)C(C)Oc3ccccc3)ccc2n1C (centres undefined)	DDE Tn6 FP inh 36 | Tn6 DDE ctr inactive | Tn6 DDE conf inactive
COC(=O)CCC(=O)Nc1ccc(Cl)c(Cl)c1	none
c1ccc(Nc2cccc(Nc3ccccc3)c2)cc1	none
Cc1cc2cc(CNC(=O)CC(C)C)ccc2n1C	DDE Tn6 FP inh 16 | Tn6 DDE ctr inactive | Tn6 DDE conf inactive
Nc1ncnc2c1CN(Cc1ccccc1)CC2	DDE Tn6 FP inh 65 | Tn6 DDE ctr inactive | Tn6 DDE conf inactive
N#Cc1[nH]nc2nc[nH]c(=O)c12	none
CCOC(=O)Nc1ccc2c(c1)Cc1cc([N+](=O)[O-])ccc1-2	DDE Tn6 FP inh 17 | Tn6 DDE ctr inactive | Tn6 DDE conf inactive
COc1cc(CCC(C)=O)ccc1OC(=O)c1c(-c2c(F)cccc2Cl)noc1C	none
COCc1[nH]nc2c1C(c1ccc(F)cc1)N(c1ccccc1)C2=O (centres undefined)	none
CC(C)C[C@@H]1COc2cc(NCCCN3CCOCC3)ccc2S(=O)(=O)N1	none
CC(C)c1ccc(N2C(=O)/C(=C/N(C)C)SC2=S)cc1	DDE Tn6 FP inh 43 | Tn6 DDE ctr inactive | Tn6 DDE conf inactive
CCCCN(CC)C(=O)c1cc2cc3ccc(OC)cc3nc2o1	none
COc1cccc(NS(=O)(=O)c2cc3c(cc2C)NC(=O)CO3)c1	none
CCC(=O)Nc1sc2c(c1C(N)=O)CCN(C(C)=O)C2	none
COc1ccccc1NS(=O)(=O)c1cccc(NC(=O)Nc2ccc(Cl)cc2)c1	DDE Tn6 FP inh 170 | Tn6 DDE ctr inactive | Tn6 DDE conf 23
COc1ccc(C(=O)N/C=C/n2cnc3cc(C(F)(F)F)ccc32)cc1	DDE Tn6 FP inh 16 | Tn6 DDE ctr inactive | Tn6 DDE conf inactive
CC12C=CC(C)(C3C(=O)NC(=O)C31)C1C3C(=O)NC(=O)C3C12 (centres undefined)	none
COc1cccc(C(CC2=CCCCC2)NC(=O)C(F)(F)F)c1 (centres undefined)	none
COCCNC(=O)Cn1c(=O)n(Cc2ccc(C(=O)NCCc3ccc(OC)c(OC)c3)cc2)c(=O)c2ccccc21	DDE Tn6 FP inh 17 | Tn6 DDE ctr inactive | Tn6 DDE conf inactive
